Experimental data: ChEMBL document CHEMBL1138753, “Synthesis and biological activity of analogues of the antimicrotubule agent N,beta,beta-trimethyl-L-phenylalanyl-N(1)-[(1S,2E)-3-carboxy-1-isopropylbut-2-enyl]- N(1),3-dimethyl-L-valinamide (HTI-286)” (J Med Chem, 2004)
pIC50: −log10 of the molar value.

What was measured:
Tubulin beta-1 chain = Tubulin beta-1 chain (Homo sapiens, UniProt Q9H4B7); test: Percent inhibition of tubulin polymerization at 0.3 uM concentration; assay type: functional
[1] = Concentration required to inhibit tumor cell growth in KB-3-1 cells; assay type: functional, cell-based, Homo sapiens; conditions: Homo sapiens, KB 3-1
In short: (§1)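 Cytotoxicity was measured in paclitaxel-sensitive KB-3-1 cells and in KB-8-5 and KB-V1 cells, which express moderate and high P-glycoprotein respectively. Result is the average IC50 (nM) ± SEM; SEM is omitted where it is below 10% of the average.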

KB [2] = test: Concentration required to inhibit tumor cell growth in KB-8-5 cells; assay type: functional, cell-based, Homo sapiens; conditions: Homo sapiens, KB; in short: as §1
KB [3] = test: Concentration required to inhibit tumor cell growth in KB-V1 cells; assay type: functional, cell-based; conditions: Homo sapiens; in short: as §1

Tubulin beta-1 chain, sequence (Q9H4B7 whole entry): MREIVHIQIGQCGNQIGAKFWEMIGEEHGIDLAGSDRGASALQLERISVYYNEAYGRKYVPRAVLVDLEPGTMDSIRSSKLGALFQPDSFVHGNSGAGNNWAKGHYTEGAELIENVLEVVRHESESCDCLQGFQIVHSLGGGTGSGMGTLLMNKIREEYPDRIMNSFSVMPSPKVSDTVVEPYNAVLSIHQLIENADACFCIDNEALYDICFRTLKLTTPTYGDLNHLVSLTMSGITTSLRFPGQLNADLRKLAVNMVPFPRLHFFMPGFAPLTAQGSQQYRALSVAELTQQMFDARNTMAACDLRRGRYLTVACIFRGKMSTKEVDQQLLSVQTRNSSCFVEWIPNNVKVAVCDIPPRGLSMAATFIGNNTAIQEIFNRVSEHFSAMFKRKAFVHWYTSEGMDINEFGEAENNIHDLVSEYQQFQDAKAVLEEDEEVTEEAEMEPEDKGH

| SMILES | inhibition (Tubulin beta-1 chain) [%] | pIC50 [1] | pIC50 (KB [2]) | pIC50 (KB [3]) |
| --- | --- | --- | --- | --- |
| CN[C@H](C(=O)N[C@H](C(=O)N(C)[C@H](/C=C(\C)C(=O)NCc1ccc(-c2ccccc2)cc1)C(C)C)C(C)(C)C)C(C)(C)c1ccccc1 | 11 | 6.18 | 5.78 | < 5.52 |
| CC[C@@H](C(=O)N[C@H](C(=O)N(C)[C@H](/C=C(\C)C(=O)O)C(C)C)C(C)(C)C)C(C)(C)c1ccccc1 | 54 | 6.04 | 5.92 | 5.28 |
| C/C(=C\[C@H](C(C)C)N(C)C(=O)[C@@H](NC(=O)[C@H](C(C)(C)c1ccccc1)S(C)(=O)=O)C(C)(C)C)C(=O)O | 80 | 5.76 | 5.68 | < 5.52 |
| CN[C@H](C(=O)N[C@H](C(=O)N(C)[C@H](/C=C(\C)C(=O)O)Cc1ccccc1)C(C)(C)C)C(C)(C)c1ccccc1 | 44 | 6.32 | 5.88 | < 5.52 |
| CN[C@H](C(=O)N[C@@H](Cc1ccccc1)C(=O)N(C)[C@H](/C=C(\C)C(=O)O)C(C)C)C(C)(C)c1ccccc1 | 40 | 5.88 | 5.62 | < 5.52 |
| C/C(=C\[C@H](C(C)C)N(C)C(=O)[C@@H](NC(=O)[C@@H](O)C(C)(C)c1ccccc1)C(C)(C)C)C(=O)O | 21 | < 5.52 | < 5.52 | < 5.52 |
| CNC(=O)CN[C@H](C(=O)N[C@H](C(=O)N(C)[C@H](/C=C(\C)C(=O)O)C(C)C)C(C)(C)C)C(C)(C)c1ccccc1 | 0 | < 5.52 | < 5.52 | < 5.52 |
| CC[C@H](NC(=O)[C@@H](NC)C(C)(C)c1ccccc1)C(=O)N(C)[C@H](/C=C(\C)C(=O)O)C(C)C | 73 | 7.32 | 7.15 | 5.97 |
| C/C(=C\[C@H](C(C)C)N(C)C(=O)[C@@H](NC(=O)[C@@H](N)C(C)(C)c1ccccc1)C(C)(C)C)C(=O)O (stereo in doubt; 63) | 49 | – | – | – |
| CN[C@H](C(=O)N[C@H](C(=O)N(C)[C@H](/C=C(\C)C(=O)O)C(C)C)C(C)(C)C)[C@H](C)c1ccccc1 | 77 | 6.36 | 6.23 | < 5.52 |
| C/C(=C\[C@H](C(C)C)N(C)C(=O)[C@@H](NC(=O)[C@@H](C(C)(C)c1ccccc1)S(C)(=O)=O)C(C)(C)C)C(=O)O | 80 | 5.76 | 5.68 | < 5.52 |
| C=CC[C@H](C(=O)N[C@H](C(=O)N(C)[C@H](/C=C(\C)C(=O)O)C(C)C)C(C)(C)C)C(C)(C)c1ccccc1 | 63 | 5.94 | 5.92 | < 5.22 |
| CN[C@H](C(=O)N[C@H](C(=O)N(C)[C@H](/C=C(\C)C(N)=O)C(C)C)C(C)(C)C)C(C)(C)c1ccccc1 | 72 | 7.19 | 6.79 | < 5.52 |
| CN[C@H](C(=O)N[C@H](C(=O)N(C)[C@H](/C=C(\C)C(=O)O)C(C)C)C(C)(C)C)C1(c2ccccc2)CCCCC1 | 5 | 6.69 | 6.44 | < 5.52 |
| CN[C@H](C(=O)N[C@H](C(=O)N(C)[C@H](/C=C(\C)C(=O)O)C(C)C)C(C)(C)C)C(C)(C)O | 40 | 6.82 | 6.53 | < 5.52 |
| CS[C@@H](C(=O)N[C@H](C(=O)N(C)[C@H](/C=C(\C)C(=O)O)C(C)C)C(C)(C)C)C(C)(C)c1ccccc1 | 79 | 6.16 | 5.94 | < 5.22 |
| CN[C@H](C(=O)N[C@H](C(=O)N(C)[C@H](/C=C(\C)C(=O)NCCc1ccccc1)C(C)C)C(C)(C)C)C(C)(C)c1ccccc1 | 72 | 6.79 | 6.65 | 5.75 |
| CCN(C(=O)[C@@H](NC(=O)[C@@H](NC)C(C)(C)c1ccccc1)C(C)(C)C)[C@H](/C=C(\C)C(=O)O)C(C)C | 11 | 6.96 | 6.71 | < 5.52 |
| CN[C@H](C(=O)N(C)[C@H](C(=O)N(C)[C@H](/C=C(\C)C(=O)O)C(C)C)C(C)(C)C)C(C)(C)c1ccccc1 | 4 | < 5.52 | < 5.52 | < 5.52 |
| CN[C@H](C(=O)N[C@H](C(=O)N(C)[C@H](/C=C(\C)C(=O)N1CCN(Cc2ccccc2)CC1)C(C)C)C(C)(C)C)C(C)(C)c1ccccc1 | 29 | 7.82 | 7.66 | 6.44 |
| CNCC(=O)N[C@H](C(=O)N[C@H](C(=O)N(C)[C@H](/C=C(\C)C(=O)O)C(C)C)C(C)(C)C)C(C)(C)c1ccccc1 | 4 | 5.85 | 5.67 | < 5.52 |
| CN[C@H](C(=O)N[C@H](C(=O)N(C)[C@H](/C=C(\C)C(=O)O)C(C)C)C(C)(C)C)C(C)(C)c1ccc(-c2ccccc2)cc1 | 86 | 8.49 | 8.17 | 6.75 |
